This note sets out measurements from ChEMBL document CHEMBL4038284, “Synthesis of novel quinoline-based 4,5-dihydro-1H-pyrazoles as potential anticancer, antifungal, antibacterial and antiprotozoal agents” (Eur J Med Chem, 2017).

One assay relates to SW-620. The assay is described as follows: Growth inhibition of human SW620 cells incubated for 48 hrs by sulforhodamine B assay. In kind it is functional. To be noted: SW-620, 48 h. The gist of the method: (§1)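 NCI-60 panel cells grown in RPMI-1640 with 5% FBS and 2 mM L-glutamine, preincubated 24 h at 37 °C/5% CO2. Time-zero plates were TCA-fixed at compound addition. DMSO stocks were diluted in medium and tested at five final concentrations (100, 10, 1.0, 0.1, 0.01 µM) for 48 h. Cells were TCA-fixed, stained with SRB and read at 515 nm. GI50 = 50% lower net protein increase versus control.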
(In general: The SRB assay estimates cell density from bound dye.)

A further assay has as its system U-251. Description: Growth inhibition of human U251 cells incubated for 48 hrs by sulforhodamine B assay. In kind it is functional. The following applies: U-251, 48 h. The gist of the method:
as §1

The subject of the next assay is UO-31. The assay is described as follows: Growth inhibition of human UO31 cells incubated for 48 hrs by sulforhodamine B assay. The assay is classed as functional. To be noted: UO-31, 48 h. In short, it runs like this:
as §1

For another assay, the system named is SN12C. The assay is described as follows: Growth inhibition of human SN12C cells incubated for 48 hrs by sulforhodamine B assay. In kind it is functional. The gist of the method: as §1
The next assay has as its system OVCAR-5. The assay is described as follows: Growth inhibition of human OVCAR5 cells incubated for 48 hrs by sulforhodamine B assay. In kind it is functional. The following applies: OVCAR-5, 48 h; for CC50: read-out: LC50 (the source's name). In short, it runs like this: (§2)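 NCI 60-line screen. Cells in RPMI-1640 with 5% FBS and 2 mM L-glutamine, preincubated 24 h, then time-zero plates TCA-fixed. Compounds from DMSO stocks given at five final concentrations (100, 10, 1.0, 0.1, 0.01 µM) for 48 h at 37 °C, 5% CO2. Cells fixed with 10% TCA, SRB-stained, read at 515 nm. GI50 is the concentration giving 50% lower net protein increase versus control.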

A further assay relates to OVCAR-3. Description: Growth inhibition of human OVCAR3 cells incubated for 48 hrs by sulforhodamine B assay. To be noted: OVCAR-3, 48 h. In kind it is functional. The gist of the method: (§3)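 Five-dose NCI SRB assay at 100, 10, 1.0, 0.1 and 0.01 μM for 48 h at 37 °C, 5% CO2. Medium was RPMI-1640 with 5% FBS and 2 mM glutamine. Time-zero plates were TCA-fixed at compound addition, A515 read after SRB staining. GI50 was solved from [(Ti−Tz)/(C−Tz)]×100 = 50. Values beyond the tested range are given as > or <.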

Assay [1] has as its system LOX IMVI. Description: Growth inhibition of human LOXIMVI cells incubated for 48 hrs by sulforhodamine B assay. In kind it is functional. In short, it runs like this:
as §3

The subject of a further assay is MDA-MB-435. The assay is described as follows: Growth inhibition of human MDA-MB-435 cells incubated for 48 hrs by sulforhodamine B assay. The assay is classed as functional. The following applies: MDA-MB-435, 48 h. In short, it runs like this:
as §3

Another assay deals with OVCAR-4. The assay is described as follows: Growth inhibition of human OVCAR4 cells incubated for 48 hrs by sulforhodamine B assay. The assay is classed as functional. To be noted: OVCAR-4, 48 h. The gist of the method: as §3
Another assay has as its system IGROV-1. The assay is described as follows: Growth inhibition of human IGROV1 cells incubated for 48 hrs by sulforhodamine B assay. The assay is classed as functional. The following applies: IGROV-1, 48 h; for CC50: read-out: LC50 (the source's name). In short, it runs like this:
as §2

A further assay relates to HL-60(TB). The assay is described as follows: Growth inhibition of human HL-60(TB) cells incubated for 48 hrs by sulforhodamine B assay. In kind it is functional. To be noted: HL-60, 48 h. The gist of the method: as §2
The next assay deals with SNB-19. Description: Growth inhibition of human SNB19 cells incubated for 48 hrs by sulforhodamine B assay. In kind it is functional. To be noted: SNB-19, 48 h. The gist of the method:
as §1

A further assay has as its system A498. The assay is described as follows: Growth inhibition of human A498 cells incubated for 48 hrs by sulforhodamine B assay. In kind it is functional. To be noted: A498, 48 h; for CC50: read-out: LC50 (the source's name). The gist of the method:
as §2

For the next assay, the system named is Malme-3M. The assay is described as follows: Growth inhibition of human MALME-3M cells incubated for 48 hrs by sulforhodamine B assay. In kind it is functional. In short, it runs like this: as §3
Another assay concerns SNB-75. The assay is described as follows: Growth inhibition of human SNB75 cells incubated for 48 hrs by sulforhodamine B assay. In kind it is functional. To be noted: SNB-75, 48 h; for CC50: read-out: LC50 (the source's name). In short, it runs like this:
as §2

The next assay concerns UACC-62. Description: Growth inhibition of human UACC62 cells incubated for 48 hrs by sulforhodamine B assay. In kind it is functional. The following applies: UACC-62, 48 h; for CC50: read-out: LC50 (the source's name). In short, it runs like this:
as §2

Assay [2] relates to LOX IMVI. Description: Growth inhibition of human LOXIMVI cells at 10 uM incubated for 48 hrs by sulforhodamine B assay. In kind it is functional, cell-based. In short, it runs like this:
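NCI 60-line panel, single 10 μM dose. Cells were grown in RPMI-1640 with 5% FBS and 2 mM L-glutamine and pre-incubated 24 h before compound addition (DMSO stock). Exposure was 48 h at 37 °C, 5% CO2. Cells were fixed with cold TCA (10% final), stained with 0.4% SRB, bound dye dissolved in 10 mM Tris base, A515 read. Growth was taken relative to time-zero and untreated control plates.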

The test system of another assay is NCI-H322M. The assay is described as follows: Growth inhibition of human NCI-H322M cells incubated for 48 hrs by sulforhodamine B assay. In kind it is functional. The gist of the method:
as §3

The test system of the next assay is Hs-578T. Description: Growth inhibition of human Hs578T cells incubated for 48 hrs by sulforhodamine B assay. The assay is classed as functional. The gist of the method:
as §3

In a further assay the test system is BT-549. The assay is described as follows: Growth inhibition of human BT549 cells at 10 uM incubated for 48 hrs by sulforhodamine B assay. In kind it is functional, cell-based. In short, it runs like this: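 NCI 60-cell-line screen at a single 10 µM dose. Cells in RPMI-1640 with 5% FBS and 2 mM L-glutamine, pre-incubated 24 h, then treated for 48 h at 37 °C. TCA fixation, sulforhodamine B staining, absorbance at 515 nm. Percentage growth calculated against time-zero and untreated controls.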

A further assay relates to Candida albicans. Description: Growth inhibition of Candida albicans ATCC 10231 at 31.25 ug/ml incubated for 48 hrs under dark condition by broth microdilution method relative to control. To be noted: ATCC 10231, 48 h, read-out: GI. In kind it is functional. The gist of the method: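 CLSI M27-A3 broth microdilution in RPMI-1640, DMSO ≤1%. Inoculum 1-5 × 10^3 CFU/mL. Incubated 48 h at 30 °C, dark. % inhibition = 100 − (OD405 test − sterility control)/(OD405 growth control − sterility control), with growth and sterility control wells. Triplicate.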
On the technique in general: Dilution methods test growth across graded concentrations, often in twofold steps.

Another assay concerns T47D. Description: Growth inhibition of human T47D cells incubated for 48 hrs by sulforhodamine B assay. The assay is classed as functional. In short, it runs like this:
as §1

For a further assay, the system named is MOLT-4. The assay is described as follows: Growth inhibition of human MOLT4 cells incubated for 48 hrs by sulforhodamine B assay. The assay is classed as functional. The following applies: MOLT-4, 48 h; for CC50: read-out: LC50 (the source's name). The gist of the method: as §2
The mark [3] stands for this setting: read-out: LC50 (the source's name).

Active and inactive are the calls of the source. The calls are words filed in the database; no cut-off is given here.

By GI50 is commonly meant the concentration that inhibits growth by half. Read a high GI50 as less potent growth inhibition.

In the case of `COc1ccc(C(=O)/C=C/c2cccc(Nc3ccnc4cc(Cl)ccc34)c2)cc1`, the GI50 in the assay on SW-620 was found to be 1980 nM; in the assay with U-251, 1730 nM; in the assay on UO-31, 1030 nM; in the assay on SN12C, 1300 nM; in the assay with OVCAR-5, 2600 nM; with OVCAR-3 it was 1690 nM. The GI50 in the assay with LOX IMVI [1] amounted to 1580 nM; in the assay with MDA-MB-435, 2130 nM; in the assay with OVCAR-4 it was 1000 nM; with IGROV-1, 1440 nM; with HL-60(TB), 2980 nM; in the assay on SNB-19 it was 2260 nM. Further, the GI50 with A498 was determined as 3000 nM; with Malme-3M, 1790 nM; in the assay on SNB-75, 1510 nM; in the assay with UACC-62, 1190 nM; with NCI-H322M it was 2690 nM; in the assay with Hs-578T it was 3180 nM. Further, the 50% growth inhibitory concentration (GI50) was found to be 660 nM in the assay on T47D and 2900 nM in the assay with MOLT-4. Moreover, the CC50 in the assay on SW-620 (setting [3]) was more than 100000 nM; in the assay with U-251 (setting [3]), 23700 nM; in the assay on SN12C (setting [3]), more than 100000 nM; in the assay with OVCAR-5 it was more than 100000 nM; in the assay with OVCAR-3 (setting [3]), more than 100000 nM; in the assay with LOX IMVI [1] (setting [3]), more than 100000 nM. Besides, the CC50 in the assay on MDA-MB-435 (setting [3]), in the assay on IGROV-1, in the assay on HL-60(TB) (setting [3]), in the assay with SNB-19 (setting [3]), in the assay with A498 and with Malme-3M (setting [3]) was more than 100000 nM each time. Further, the CC50 with SNB-75, in the assay with UACC-62, with NCI-H322M (setting [3]), with Hs-578T (setting [3]), in the assay on T47D (setting [3]) and with MOLT-4 was more than 100000 nM throughout. Besides, the “growth inhibition (GI)” value with LOX IMVI [2] and in the assay on BT-549 was “Active” throughout. Also, the inhibition of growth at 31.25 µg/mL in the assay on Candida albicans was 26.9%.

As for `O=Cc1cccc(Nc2ccnc3cc(Cl)ccc23)c1`, in the assay on Candida albicans, the inhibition of growth at 31.25 µg/mL came to 10.6%.

Take `COc1cccc2c1C(=O)c1c(O)c3c(c(O)c1C2=O)C[C@@](O)(C(=O)CO)C[C@@H]3O[C@H]1C[C@H](N)[C@H](O)[C@H](C)O1` [DOXORUBICIN]: the GI50 in the assay on SW-620 was found to be 90 nM; in the assay with U-251, 40 nM; in the assay with UO-31 it was 490 nM; in the assay on SN12C it was 70 nM; in the assay on OVCAR-5, 410 nM; in the assay on OVCAR-3 it was 390 nM. Further, the GI50 in the assay on LOX IMVI [1] is 70 nM; in the assay on MDA-MB-435 it was 250 nM; in the assay with OVCAR-4, 370 nM; in the assay with IGROV-1, 170 nM; in the assay with HL-60(TB), 120 nM; in the assay on SNB-19, 40 nM. In addition, the GI50 in the assay on A498 was found to be 100 nM; in the assay with Malme-3M, 120 nM; in the assay on SNB-75, 70 nM; with UACC-62 it was 140 nM; with NCI-H322M, 540 nM; in the assay on Hs-578T, 330 nM. Moreover, the figures for the GI50 with T47D and in the assay with MOLT-4 were 60 nM and 30 nM, respectively. The CC50 in the assay with OVCAR-5 was 100000 nM; with IGROV-1, 100000 nM; in the assay on A498, 1900 nM; in the assay on SNB-75, 3300 nM; in the assay on UACC-62, 1310 nM; with MOLT-4, 100000 nM.
